Active and inactive are the calls of the source. No cut-off for these calls is given here.
Columns and labels:
Trypanosoma cruzi [1] = experiment: Antitrypanosomal activity against Trypanosoma cruzi Y infected in mouse assessed as decrease in mouse mortality at 200 mg/kg, po upto 40 days post infection; type: functional, organism-based; design: dose 200 mg/kg
Procedure, shortened: (§1)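 Male Swiss mice (6–8 weeks, 18–20 g), 8–10 per group, infected i.p. with 10^4 bloodstream trypomastigotes (Y strain). On dpi 5, a single 200 mg/kg oral gavage dose was given in water with 10% Tween-80. Parasitemia was counted daily from dpi 6 to 21 by the Pizzi-Brener method. Body weight was recorded weekly. Mortality was recorded daily, and cumulative mortality at 40 dpi and M50 were calculated.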

Trypanosoma cruzi [2] = experiment: Antitrypanosomal activity against Trypanosoma cruzi Y infected in mouse assessed as decrease in parasitemia in blood at 200 mg/kg, po upto 40 days post infection; type: functional; procedure, shortened: as §1
Trypanosoma cruzi [3] = experiment: Antitrypanosomal activity against Trypanosoma cruzi Y infected in mouse assessed as decrease in mouse mortality at 200 mg/kg, po after 20 days post infection; type: functional, organism-based; design: dose 200 mg/kg; procedure, shortened: as §1

Structure (SMILES)	Activity (Trypanosoma cruzi [1])	Activity (Trypanosoma cruzi [2])	Activity (Trypanosoma cruzi [3])
Cn1c([N+](=O)[O-])cnc1-c1nnc(N/N=C\c2ccc(Cl)cc2)s1	inactive	inactive	
Cn1c([N+](=O)[O-])cnc1-c1nnc(N/N=C\c2ccccc2O)s1	inactive	inactive	
Cn1c([N+](=O)[O-])cnc1-c1nnc(N/N=C\c2ccc([N+](=O)[O-])cc2)s1		Active	inactive
COc1ccc(/C=N\Nc2nnc(-c3ncc([N+](=O)[O-])n3C)s2)cc1O	inactive	inactive	

Reference: ChEMBL document CHEMBL1255468 (Antimicrob Agents Chemother, 2010)
